Experiments:
HeLa [1] = experiment: In vitro antimitotic activity against HeLa cells after 6 hours exposure; format: functional, Homo sapiens
Summary of the method: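 Asynchronous HeLa cells were exposed to compound continuously for 6 h. Mitotic index (cells in mitosis/cells counted) was scored on about 300 cells counted across three fields. The equivalent dose (ED) is the concentration giving the same mitotic index as the colchicine standard at 0.05 µg/mL.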

HeLa [2] = experiment: In vitro antimitotic activity against HeLa cells after 1 hr exposure to the compound; format: functional, Homo sapiens
Summary of the method: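 HeLa cells exposed to compound for 1 h, washed in fresh medium, then kept 18 h in compound-free medium. Mitotic index (cells in mitosis/cells counted) scored as in the 6-h test. The reported equivalent dose (ED) is the concentration giving the same mitotic index as vinblastine at 0.06 µg/mL.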

L1210 [3] = experiment: The ratio of survival time for treated divided by survival time of control x 100 at a dose of 50 mg/kg in L1210 leukemia cells; format: functional, Mus musculus
Summary of the method: (§1)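 Mice inoculated ip on day 0 with 1 × 10^5 L1210 leukemia or B16 melanoma cells. Compounds given ip once daily on days 1-9, suspended or dissolved in 5% PVP. Survival time recorded and averaged per group. Value is mean survival of treated over control × 100.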

B16 [4] = experiment: The ratio of survival time for treated divided by survival time of control x 100 at a dose of 25 mg/kg in B16 melanoma cells; format: functional, Mus musculus; summary of the method: as §1
L1210 [5] = experiment: The ratio of survival time for treated divided by survival time of control x 100 at a dose of 25 mg/kg in L1210 leukemia cells; format: functional, Mus musculus; summary of the method: as §1
L1210 [6] = experiment: The ratio of survival time for treated divided by survival time of control x 100 at a dose of […] in L1210 leukemia cells; format: functional, Mus musculus
L1210 [7] = experiment: The ratio of survival time for treated divided by survival time of control x 100 at a dose of 6.25 mg/kg in L1210 leukemia cells; format: functional, Mus musculus; summary of the method: as §1
B16 [8] = experiment: The ratio of survival time for treated divided by survival time of control x 100 at a dose of […] in B16 melanoma cells; format: functional, Mus musculus
B16 [9] = experiment: The ratio of survival time for treated divided by survival time of control x 100 at a dose of 100 mg/kg in B16 melanoma cells; format: functional, Mus musculus; summary of the method: as §1

SMILES | ED (HeLa [1]) [µg/mL] | other results
CCc1cccc(C(=O)/C=C/c2ccc(NC(C)=O)cc2)c1 | >100 | –
COC(=O)Nc1ccc(/C=C/C(=O)c2cc(OC)c(OC)c(OC)c2)cc1 | 3.1 | –
COc1cc(C(=O)/C=C/c2ccccc2C(F)(F)F)cc(OC)c1OC | 100 | –
CO/N=C(\C=C\c1ccc(N(C)C)cc1)c1cc(OC)c(OC)c(OC)c1 | 0.3 | –
COc1ccc(OC)c(C(=O)/C(Br)=C/c2ccc(N(C)C)cc2)c1 | 0.0075 | –
COc1cc(C(=O)/C=C/c2ccco2)cc(OC)c1OC | 5 | –
CCCCOc1ccc(/C=C/C(=O)c2cc(OC)c(OC)c(OC)c2)cc1 | >25 | –
COc1cc2c(c(OC)c1OC)-c1ccc(OC)c(=O)cc1[C@@H](NC(C)=O)CC2 [COLCHICINE] | 0.05 | –
COc1cc(C(=O)/C(C)=C/c2ccc(N(C)C)cc2)cc(OC)c1OC | 0.019 | ED (HeLa [2]): 0.3 µg/mL
COc1cc(C(=O)/C=C/c2cccc(N(C)C)c2)cc(OC)c1OC | >100 | –
COc1ccccc1C(=O)/C=C/c1ccc(N(C)C)cc1 | 0.15 | ED (HeLa [2]): 6.25 µg/mL
COc1cc(C(=O)/C=C(\C)c2ccc(N)cc2)cc(OC)c1OC | 0.3 | –
COc1cc(C(=O)CCc2ccc(N(C)C)cc2)cc(OC)c1OC | 3.1 | –
CCN(CC)c1ccc(/C=C(\C)C(=O)c2cc(OC)ccc2OC)cc1 | 0.15 | –
COc1cc(C(=O)/C=C/c2ccncc2)cc(OC)c1OC | 25 | –
COc1ccc(C(=O)/C=C/c2cccs2)c(OC)c1OC | 3.1 | –
COc1cc(C(=O)/C=C/c2ccc(N(C)C)cc2)cc(OC)c1O | 3.1 | –
COc1cc(C(=O)/C(Cl)=C/c2ccc(N(C)C)cc2)cc(OC)c1OC | 3.1 | –
COc1cc(C(O)/C=C/c2ccc(N(C)C)cc2)cc(OC)c1OC (configuration not stated) | 3.1 | –
CC(=O)Nc1ccc(/C=C/C(=O)c2cccc(Cl)c2)cc1 | >100 | –
CC(=O)Nc1ccc(/C=C/C(=O)c2cccc(C(F)(F)F)c2)cc1 | 25 | –
COc1cc(C(=O)/C=C/c2cccc(N)c2)cc(OC)c1OC | 0.15 | –
CCCCNc1ccc(/C=C/C(=O)c2cc(OC)c(OC)c(OC)c2)cc1 | 6.25 | –
COc1cc(C(=O)/C=C/c2ccc(OC(C)C)cc2)cc(OC)c1OC | >25 | –
COc1cc(C(=O)/C(Br)=C/c2ccc(N(C)C)cc2)cc(OC)c1OC | 0.0038 | ED (HeLa [2]): 1.5 µg/mL

SMILES | ED (HeLa [1]) [µg/mL] | other results
COc1cc(C(=O)/C=C/c2cccc([N+](=O)[O-])c2)cc(OC)c1OC | >100 | –
COc1ccc(C(=O)/C(C)=C/c2ccc(N(C)C)cc2)c(OC)c1OC | 1.5 | T/C (L1210 [3]): 138%; T/C (B16 [4]): 190%; T/C (L1210 [5]): 121%
COc1cc(C(=O)/C=C/c2ccc([S+](C)[O-])cc2)cc(OC)c1OC (configuration not stated) | >100 | –
COc1cc(C(=O)/C=C/c2ccc(SC)cc2)cc(OC)c1OC | 0.3 | –
COc1cc(OC)c(C(=O)/C=C/c2ccc(NC(C)=O)cc2)c(OC)c1 | 3.1 | –
COc1cc(C(=O)/C=C/c2ccc(N)cc2)cc(OC)c1OC | 0.15 | –
COc1ccc(OC)c(C(=O)/C(Cl)=C/c2ccc(N(C)C)cc2)c1 | 0.015 | –
COc1cc(C(=O)/C=C(\C)c2ccc(N(C)C)cc2)cc(OC)c1OC | >100 | –
CCN(CC)c1ccc(/C=C(\C)C(=O)c2cc(OC)c(OC)c(OC)c2)cc1 | 0.0075 | –
COc1cc(C(=O)/C=C/c2ccc(NC(C)=O)cc2)cc(OC)c1OC | 3.1 | –
COc1ccc(C(=O)/C(Cl)=C/c2ccc(N(C)C)cc2)c(OC)c1OC | 0.015 | –
COc1cc(C(=O)/C=C/c2ccc(N3CCOCC3)cc2)cc(OC)c1OC | 6.25 | –
COc1ccc(OC)c(C(=O)/C=C/c2ccc(N(C)C)cc2)c1 | 0.0075 | ED (HeLa [2]): 1.5 µg/mL
COc1cc(C(=O)/C=C/c2cccs2)cc(OC)c1OC | 3.1 | –
COc1cc(C(=O)/C=C/c2ccc(Br)cc2)cc(OC)c1OC | 0.015 | –
COc1cc(C(=O)/C=C/c2cccc(NC(C)=O)c2)cc(OC)c1OC | >100 | –
COc1cc(C(=O)/C=C(\C)c2ccccc2)cc(OC)c1OC | 3.1 | –
CCOc1ccc(/C=C/C(=O)c2cc(OC)c(OC)c(OC)c2)cc1 | 0.15 | –
COc1cc(C(=O)/C=C/c2ccc(C(F)(F)F)cc2)cc(OC)c1OC | 6.25 | –
CC(=O)Nc1ccc(/C=C/C(=O)c2ccc(C(N)=O)cc2)cc1 | 3.1 | –
COc1cc(/C=C/C(=O)c2ccccc2)cc(OC)c1OC | >25 | –
COc1cc(/C=C/C(=O)c2ccc(N(C)C)cc2)cc(OC)c1OC | 0.15 | –
CCN(CC)c1ccc(/C=C/C(=O)c2ccc(OC)c(OC)c2OC)cc1 | 0.15 | –
COc1ccc(C(=O)/C=C/c2ccc(N(C)C)cc2C)c(OC)c1OC | 3.1 | –
O=C(/C=C/c1ccccc1)c1ccccc1 [CHALCONE] | 3.1 | –

SMILES | ED (HeLa [1]) [µg/mL] | other results
COc1ccc(OC)c(C(=O)/C(C)=C/c2ccc(N(C)C)cc2)c1 | 0.0038 | T/C (L1210 [3]): 154%; T/C (B16 [4]): 183%; T/C (L1210 [6]): 137%; T/C (L1210 [7]): 126%; T/C (L1210 [5]): 146%; T/C (B16 [8]): 146%; ED (HeLa [2]): 0.06 µg/mL
CC(=O)Nc1ccc(/C=C/C(=O)c2ccc(C#N)cc2)cc1 | 25 | –
COc1ccc(C(=O)/C=C/c2ccc(N(C)C)cc2)cc1OC | 3.1 | –
COc1ccc(C(=O)/C=C/c2ccc(NC(C)=O)cc2)c(OC)c1OC | 3.1 | –
COc1ccc(OC)c(C(=O)/C=C/c2ccc(NC(C)=O)cc2)c1 | 6.25 | –
COc1ccc(C(=O)/C=C/c2ccc(NC(C)=O)cc2)cc1 | 3.1 | –
COc1cc(C(=O)/C=C/c2ccc(N(C)C)cc2)cc(OC)c1OC | 0.015 | ED (HeLa [2]): 12.5 µg/mL
CC/C(=C\c1ccc(N(C)C)cc1)C(=O)c1ccc(OC)c(OC)c1OC | 0.15 | –
COc1cc(C(=O)/C=C/c2ccccc2)cc(OC)c1OC | 0.15 | –
COc1cc(C(=O)/C=C/c2ccc(N(C)C)cc2C)cc(OC)c1OC | 0.0075 | –
COc1cc(C(=O)C#Cc2ccccc2)cc(OC)c1OC | >6.25 | –
CC(=O)Nc1ccc(/C=C/C(=O)c2ccc(C(C)(C)C)cc2)cc1 | 0.25 | –
COc1cc(C(=O)/C=C/c2ccc(C(C)(C)C)cc2)cc(OC)c1OC | 2.5 | –
COc1cc(C(=O)/C=C/c2ccc([N+](=O)[O-])cc2)cc(OC)c1OC | 25 | –
COc1cc(C(=O)/C=C/c2ccc(C#N)cc2)cc(OC)c1OC | 3.1 | –
CCN(CC)c1ccc(/C=C/C(=O)c2cc(OC)c(OC)c(OC)c2)cc1 | 0.0075 | –
COc1cc(C(=O)/C=C/C=C/c2ccc(N(C)C)cc2)cc(OC)c1OC | 3.1 | –
COc1ccc(C(=O)/C(C)=C/c2ccccc2)c(OC)c1OC | – | ED (HeLa [2]): 6.25 µg/mL
COc1cc(C(=O)/C=C/c2ccc(F)cc2)cc(OC)c1OC | >25 | –
COc1ccc(C(=O)/C(Br)=C/c2ccc(N(C)C)cc2)c(OC)c1OC | 0.15 | T/C (B16 [9]): 192%; T/C (L1210 [3]): 140%; T/C (L1210 [5]): 145%; ED (HeLa [2]): 6.25 µg/mL
CCN(CC)c1ccc(/C=C(\C)C(=O)c2ccc(OC)c(OC)c2OC)cc1 | 25 | –
COc1ccc(C(=O)/C=C/c2ccc(N(C)C)cc2)c(OC)c1 | 6.25 | –
COc1ccc(C(=O)/C=C/c2ccc(N(C)C)cc2)c(OC)c1OC | 0.015 | –
